# Activity calls are given as the source filed them. No cut-off for these calls is given here.
# Assays:
# [1] = tested on: Liver microsome; experiment: Drug metabolism in rat liver microsomes at […] after 60 mins by HPLC analysis; format: ADME; conditions: 1 h
# Summary of the method: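 Uninduced rat liver microsomes (100,000g pellet, washed), 20–80 μg protein, incubated with 20 nmol sulindac epimer in 100 μl 100 mM potassium phosphate pH 7.4 with NADPH-regenerating system (1.5 mM NADPH, 5 mM glucose 6-phosphate, G6PDH, 5 mM MgCl2), 60 min, 37°C. Stopped with 3 volumes acetonitrile; sulfone quantified by C18 HPLC. Six rat preparations.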
# [2] = Drug metabolism in rat liver cytosolic fraction at 20 nM after 60 mins by HPLC analysis; format: ADME, tissue-based; conditions: cytosol, 1 h
# [3] = target: Cytochrome P450 1A1 (Rattus norvegicus, UniProt P00185); experiment: Drug metabolism assessed as rat recombinant CYP1A1-mediated sulindac sulfone formation measured per pmol of protein at 500 uM after 90 mins by HPLC analysis; format: ADME; conditions: recombinant enzyme, 1.5 h
# Sequence of Cytochrome P450 1A1 (P00185 whole entry): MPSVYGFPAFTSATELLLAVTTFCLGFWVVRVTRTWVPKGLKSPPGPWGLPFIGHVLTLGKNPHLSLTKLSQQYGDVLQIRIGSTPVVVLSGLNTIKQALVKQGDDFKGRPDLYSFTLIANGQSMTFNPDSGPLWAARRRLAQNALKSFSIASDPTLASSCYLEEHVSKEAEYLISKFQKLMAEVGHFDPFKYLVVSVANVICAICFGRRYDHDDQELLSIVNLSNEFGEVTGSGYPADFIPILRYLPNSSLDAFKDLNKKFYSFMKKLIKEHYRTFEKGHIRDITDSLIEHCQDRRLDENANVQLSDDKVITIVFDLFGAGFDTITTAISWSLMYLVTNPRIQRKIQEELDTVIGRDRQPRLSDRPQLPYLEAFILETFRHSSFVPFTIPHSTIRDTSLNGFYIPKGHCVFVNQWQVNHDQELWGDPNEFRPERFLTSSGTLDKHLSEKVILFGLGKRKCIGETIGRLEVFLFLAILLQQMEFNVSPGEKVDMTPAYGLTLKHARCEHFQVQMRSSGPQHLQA
# Summary of the method: (§1)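 Recombinant rat or human P450 Supersomes (some with cytochrome b5, variable reductase) incubated with (R)-sulindac at 500 μM or (S)-sulindac at 200 μM plus NADPH-regenerating system in 100 mM potassium phosphate pH 7.4 at 37°C, linear up to 90 min; acetonitrile stop; sulfone by C18 HPLC at 330 nm; ≥3 runs; pmol/pmol enzyme/h, mean ± S.E.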
# [4] = target: Cytochrome P450 1A2 (Rattus norvegicus, UniProt P04799); experiment: Drug metabolism assessed as rat recombinant CYP1A2-mediated sulindac sulfone formation measured per pmol of protein at 500 uM after 90 mins by HPLC analysis; format: ADME; conditions: recombinant enzyme, 1.5 h; summary of the method: as §1
# Sequence of Cytochrome P450 1A2 (Rattus norvegicus, UniProt P04799) (P04799 whole entry): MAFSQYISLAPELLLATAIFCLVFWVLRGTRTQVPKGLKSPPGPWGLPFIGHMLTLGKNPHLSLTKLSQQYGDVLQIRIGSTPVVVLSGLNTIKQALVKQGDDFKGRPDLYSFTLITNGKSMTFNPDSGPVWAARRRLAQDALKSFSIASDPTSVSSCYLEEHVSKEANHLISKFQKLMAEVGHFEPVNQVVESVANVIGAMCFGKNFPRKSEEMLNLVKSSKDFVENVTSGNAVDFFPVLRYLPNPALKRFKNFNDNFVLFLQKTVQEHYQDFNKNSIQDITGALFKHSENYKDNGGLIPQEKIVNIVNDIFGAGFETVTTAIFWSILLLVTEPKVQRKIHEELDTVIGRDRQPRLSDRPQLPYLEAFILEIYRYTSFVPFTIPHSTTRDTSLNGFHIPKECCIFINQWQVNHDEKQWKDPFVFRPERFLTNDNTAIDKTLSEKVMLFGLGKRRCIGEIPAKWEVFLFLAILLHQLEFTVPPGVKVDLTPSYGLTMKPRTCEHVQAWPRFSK
# [5] = target: Cytochrome P450 1A2 (Homo sapiens, UniProt P05177); experiment: Drug metabolism assessed as human recombinant CYP1A2-mediated sulindac sulfone formation measured per pmol of protein at 500 uM after 90 mins by HPLC analysis; format: ADME; conditions: recombinant enzyme, 1.5 h; summary of the method: as §1
# Sequence of Cytochrome P450 1A2 (Homo sapiens, UniProt P05177) (P05177 whole entry): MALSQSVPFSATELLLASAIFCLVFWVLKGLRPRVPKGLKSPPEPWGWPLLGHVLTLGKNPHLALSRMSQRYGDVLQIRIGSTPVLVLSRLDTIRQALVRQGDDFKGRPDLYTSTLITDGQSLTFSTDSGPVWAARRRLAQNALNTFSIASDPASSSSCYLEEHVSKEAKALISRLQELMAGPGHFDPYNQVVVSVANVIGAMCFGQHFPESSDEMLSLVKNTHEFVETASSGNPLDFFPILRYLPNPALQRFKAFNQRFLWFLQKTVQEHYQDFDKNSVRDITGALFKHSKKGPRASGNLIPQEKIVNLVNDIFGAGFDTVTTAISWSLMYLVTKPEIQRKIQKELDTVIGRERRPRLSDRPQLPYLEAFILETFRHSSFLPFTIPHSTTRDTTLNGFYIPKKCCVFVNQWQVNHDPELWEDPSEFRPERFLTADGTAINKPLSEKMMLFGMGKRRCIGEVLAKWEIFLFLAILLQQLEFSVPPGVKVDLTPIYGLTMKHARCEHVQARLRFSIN
# [6] = target: Cytochrome P450 1B1 (Homo sapiens, UniProt Q16678); experiment: Drug metabolism assessed as human recombinant CYP1B1-mediated sulindac sulfone formation measured per pmol of protein at 500 uM after 90 mins by HPLC analysis; format: ADME; conditions: recombinant enzyme, 1.5 h; summary of the method: as §1
# Sequence of Cytochrome P450 1B1 (Q16678 whole entry): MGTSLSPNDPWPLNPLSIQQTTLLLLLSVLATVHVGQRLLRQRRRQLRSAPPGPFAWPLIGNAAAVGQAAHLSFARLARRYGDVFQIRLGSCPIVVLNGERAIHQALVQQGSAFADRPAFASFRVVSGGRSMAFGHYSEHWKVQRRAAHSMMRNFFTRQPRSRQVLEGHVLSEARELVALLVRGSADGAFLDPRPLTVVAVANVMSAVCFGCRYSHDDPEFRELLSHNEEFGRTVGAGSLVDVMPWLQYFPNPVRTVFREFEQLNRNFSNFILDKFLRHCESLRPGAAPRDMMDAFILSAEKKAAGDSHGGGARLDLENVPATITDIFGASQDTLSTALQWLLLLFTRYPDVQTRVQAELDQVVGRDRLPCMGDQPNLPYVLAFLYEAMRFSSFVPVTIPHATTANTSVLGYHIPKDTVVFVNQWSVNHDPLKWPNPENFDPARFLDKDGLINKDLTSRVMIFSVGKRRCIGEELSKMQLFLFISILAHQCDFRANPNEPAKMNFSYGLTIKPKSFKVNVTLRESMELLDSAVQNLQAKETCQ
# [7] = target: Cytochrome P450 3A4 (Homo sapiens, UniProt P08684); experiment: Drug metabolism assessed as human recombinant CYP3A4-mediated sulindac sulfone formation measured per pmol of protein at 500 uM after 90 mins by HPLC analysis; format: ADME; conditions: recombinant enzyme, 1.5 h; summary of the method: as §1
# Sequence of Cytochrome P450 3A4 (P08684 whole entry): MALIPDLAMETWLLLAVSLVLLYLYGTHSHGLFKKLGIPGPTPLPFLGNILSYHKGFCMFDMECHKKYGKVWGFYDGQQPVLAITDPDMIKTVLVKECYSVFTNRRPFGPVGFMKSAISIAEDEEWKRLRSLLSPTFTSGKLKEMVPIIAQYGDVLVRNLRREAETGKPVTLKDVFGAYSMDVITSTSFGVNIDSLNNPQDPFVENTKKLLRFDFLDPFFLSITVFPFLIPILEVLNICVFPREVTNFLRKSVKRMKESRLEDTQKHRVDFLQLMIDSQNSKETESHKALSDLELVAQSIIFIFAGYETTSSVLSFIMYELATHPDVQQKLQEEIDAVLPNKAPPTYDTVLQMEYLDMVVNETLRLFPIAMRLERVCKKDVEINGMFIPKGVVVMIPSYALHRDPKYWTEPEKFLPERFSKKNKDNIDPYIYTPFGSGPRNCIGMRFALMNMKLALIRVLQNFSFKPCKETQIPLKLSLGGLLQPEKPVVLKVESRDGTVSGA
# [8] = target: Cytochrome P450 3A2 (Rattus norvegicus, UniProt P05183); experiment: Drug metabolism assessed as rat recombinant CYP3A2-mediated sulindac sulfone formation measured per pmol of protein at 500 uM after 90 mins by HPLC analysis; format: ADME; conditions: recombinant enzyme, 1.5 h; summary of the method: as §1
# Sequence of Cytochrome P450 3A2 (P05183 whole entry): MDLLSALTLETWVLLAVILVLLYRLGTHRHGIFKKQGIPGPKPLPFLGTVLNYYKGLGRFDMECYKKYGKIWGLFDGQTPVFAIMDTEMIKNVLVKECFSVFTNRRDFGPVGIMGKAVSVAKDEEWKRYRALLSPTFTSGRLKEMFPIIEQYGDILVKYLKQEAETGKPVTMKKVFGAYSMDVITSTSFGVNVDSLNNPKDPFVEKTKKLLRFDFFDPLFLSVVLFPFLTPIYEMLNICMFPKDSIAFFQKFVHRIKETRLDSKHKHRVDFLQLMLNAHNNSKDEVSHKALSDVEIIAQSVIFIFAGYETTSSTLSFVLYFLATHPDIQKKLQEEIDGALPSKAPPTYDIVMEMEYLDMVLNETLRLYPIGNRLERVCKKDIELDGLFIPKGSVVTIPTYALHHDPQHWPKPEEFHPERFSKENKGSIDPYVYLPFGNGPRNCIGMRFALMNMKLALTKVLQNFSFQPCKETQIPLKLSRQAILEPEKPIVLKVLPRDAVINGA
# [9] = target: Cytochrome P450 2B1 (Rattus norvegicus, UniProt P00176); experiment: Drug metabolism assessed as rat recombinant CYP2B1-mediated sulindac sulfone formation measured per pmol of protein at 500 uM after 90 mins by HPLC analysis; format: ADME; conditions: recombinant enzyme, 1.5 h; summary of the method: as §1
# Sequence of Cytochrome P450 2B1 (P00176 whole entry): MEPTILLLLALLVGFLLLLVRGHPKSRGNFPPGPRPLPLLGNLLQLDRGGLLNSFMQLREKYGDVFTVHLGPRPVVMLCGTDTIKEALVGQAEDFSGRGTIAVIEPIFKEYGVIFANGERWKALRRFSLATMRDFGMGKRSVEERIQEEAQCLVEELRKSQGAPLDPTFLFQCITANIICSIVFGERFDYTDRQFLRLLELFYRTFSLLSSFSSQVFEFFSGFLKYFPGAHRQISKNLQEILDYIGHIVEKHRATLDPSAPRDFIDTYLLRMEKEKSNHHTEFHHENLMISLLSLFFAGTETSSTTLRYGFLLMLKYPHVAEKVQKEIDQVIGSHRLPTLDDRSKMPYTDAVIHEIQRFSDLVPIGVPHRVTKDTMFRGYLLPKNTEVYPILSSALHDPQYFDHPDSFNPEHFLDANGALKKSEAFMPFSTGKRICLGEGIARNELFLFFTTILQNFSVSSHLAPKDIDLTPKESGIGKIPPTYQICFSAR
# [10] = target: Cytochrome P450 2C8 (Homo sapiens, UniProt P10632); experiment: Drug metabolism assessed as human recombinant CYP2C8-mediated sulindac sulfone formation measured per pmol of protein at 500 uM after 90 mins by HPLC analysis; format: ADME; conditions: recombinant enzyme, 1.5 h; summary of the method: as §1
# [11] = target: Cytochrome P450 2C9 (Homo sapiens, UniProt P11712); experiment: Drug metabolism assessed as human recombinant CYP2C9-mediated sulindac sulfone formation measured per pmol of protein at 500 uM after 90 mins by HPLC analysis; format: ADME; conditions: recombinant enzyme, 1.5 h; summary of the method: as §1
# Sequence of Cytochrome P450 2C9 (P11712 whole entry): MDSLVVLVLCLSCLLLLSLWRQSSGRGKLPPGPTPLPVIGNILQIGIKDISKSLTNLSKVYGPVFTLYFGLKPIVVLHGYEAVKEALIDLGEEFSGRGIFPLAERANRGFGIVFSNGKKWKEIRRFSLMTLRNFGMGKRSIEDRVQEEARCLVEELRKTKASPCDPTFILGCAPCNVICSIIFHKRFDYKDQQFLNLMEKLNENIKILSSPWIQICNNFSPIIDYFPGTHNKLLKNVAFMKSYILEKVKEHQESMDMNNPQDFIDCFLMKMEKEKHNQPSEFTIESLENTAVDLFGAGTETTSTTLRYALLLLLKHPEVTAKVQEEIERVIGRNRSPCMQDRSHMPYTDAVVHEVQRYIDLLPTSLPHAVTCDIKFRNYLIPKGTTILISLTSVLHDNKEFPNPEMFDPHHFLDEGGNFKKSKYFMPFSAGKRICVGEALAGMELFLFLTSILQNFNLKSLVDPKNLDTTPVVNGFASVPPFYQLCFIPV
# [12] = target: Cytochrome P450 2C19 (Homo sapiens, UniProt P33261); experiment: Drug metabolism assessed as human recombinant CYP2C19-mediated sulindac sulfone formation measured per pmol of protein at 500 uM after 90 mins by HPLC analysis; format: ADME; conditions: recombinant enzyme, 1.5 h; summary of the method: as §1
# Sequence of Cytochrome P450 2C19 (P33261 whole entry): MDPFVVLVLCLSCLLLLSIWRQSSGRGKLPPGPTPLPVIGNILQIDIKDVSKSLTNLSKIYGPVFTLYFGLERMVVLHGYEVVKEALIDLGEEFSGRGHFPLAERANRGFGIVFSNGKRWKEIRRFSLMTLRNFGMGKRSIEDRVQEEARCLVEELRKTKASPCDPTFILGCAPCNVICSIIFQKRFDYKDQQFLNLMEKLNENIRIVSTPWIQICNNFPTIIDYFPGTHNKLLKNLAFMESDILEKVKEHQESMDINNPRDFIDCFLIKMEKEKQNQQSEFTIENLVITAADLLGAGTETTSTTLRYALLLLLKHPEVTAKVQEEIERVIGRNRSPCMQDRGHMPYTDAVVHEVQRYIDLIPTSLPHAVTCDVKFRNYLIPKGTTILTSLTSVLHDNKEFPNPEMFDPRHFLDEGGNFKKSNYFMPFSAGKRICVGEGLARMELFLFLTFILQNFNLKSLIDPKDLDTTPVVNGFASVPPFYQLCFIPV
# [13] = target: Cytochrome P450 2D6 (Homo sapiens, UniProt P10635); experiment: Drug metabolism assessed as human recombinant CYP2D6-mediated sulindac sulfone formation measured per pmol of protein at 500 uM after 90 mins by HPLC analysis; format: ADME; conditions: recombinant enzyme, 1.5 h; summary of the method: as §1
# [14] = Drug metabolism in human HepG2 cells assessed as induction of cytochrome P450-mediated sulindac sulfone formation at 125 uM preincubated for 2 to 24 hrs followed by compound-washout and fresh compound addition measured after 1 hr by HPLC analysis; format: ADME, cell-based; conditions: hepg2, 1 h
# Summary of the method: (§2)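 HepG2 cells in MEM/10% FBS grown to 80% confluence, pretreated 2–24 h with 125 μM (R)- or (S)-sulindac at 37°C, 5% CO2; washed with PBS, then 200 μM (R)- or (S)-sulindac in fresh medium for 1 h at 37°C; medium mixed with 3 volumes acetonitrile and analysed by HPLC for sulfone.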
# [15] = Activity of cytochrome P450 in human HepG2 cells assessed as enzyme-mediated drug metabolism at 125 uM preincubated for 2 to 24 hrs followed by compound-washout and fresh compound addition measured after 1 hr by HPLC analysis; format: ADME, cell-based; conditions: hepg2, 1 h; summary of the method: as §2
# [16] = Drug metabolism assessed as Escherichia coli MSRB-mediated reduced product formation; format: ADME
# [17] = target: Methionine-R-sulfoxide reductase B2, mitochondrial (Homo sapiens, UniProt Q9Y3D2); experiment: Drug metabolism assessed as human MSRB2-mediated reduced product formation; format: ADME
# Sequence of Methionine-R-sulfoxide reductase B2, mitochondrial (Q9Y3D2 whole entry): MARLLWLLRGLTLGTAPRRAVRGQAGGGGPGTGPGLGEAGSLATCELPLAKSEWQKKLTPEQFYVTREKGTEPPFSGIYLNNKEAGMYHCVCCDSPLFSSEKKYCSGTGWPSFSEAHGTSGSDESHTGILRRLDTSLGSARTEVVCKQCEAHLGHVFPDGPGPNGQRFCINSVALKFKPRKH
# [18] = target: Methionine-R-sulfoxide reductase B3 (Homo sapiens, UniProt Q8IXL7); experiment: Drug metabolism assessed as human MSRB3-mediated reduced product formation; format: ADME
# Sequence of Methionine-R-sulfoxide reductase B3 (Q8IXL7 whole entry): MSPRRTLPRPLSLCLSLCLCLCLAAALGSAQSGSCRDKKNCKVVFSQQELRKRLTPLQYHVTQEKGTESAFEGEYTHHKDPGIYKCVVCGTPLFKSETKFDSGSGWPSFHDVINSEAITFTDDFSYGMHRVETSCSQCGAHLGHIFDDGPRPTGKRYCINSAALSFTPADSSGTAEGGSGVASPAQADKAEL
# [19] = target: T1, Methionine-R-sulfoxide reductase B1 (Rattus norvegicus, UniProt Q52KJ8); experiment: Drug metabolism in rat liver S100 fraction assessed as MSRB1-mediated reduced product formation measured per mg of protein at 200 uM by HPLC analysis; format: ADME, tissue-based
# T1 sequence (Q52KJ8 whole entry): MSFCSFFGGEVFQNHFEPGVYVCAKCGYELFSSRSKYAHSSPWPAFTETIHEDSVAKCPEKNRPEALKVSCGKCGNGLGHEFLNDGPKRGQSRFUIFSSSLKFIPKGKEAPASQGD
# Summary of the method: (§3)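 Fractions (S-100, 30–70% ammonium sulfate cut) from rat liver purification; aliquots incubated with 200 μM (R)-sulindac or 200 μM DABS-R-Met(o) in 100 mM Tris pH 7.4 with 15 mM DTT or Trx system (1 mM NADPH, TrxB, TrxA), 37°C. Stopped with acetonitrile; C18 HPLC, sulindac sulfide at 330 nm, DABS-Met at 436 nm. Specific activity as nmol product/mg protein/h.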
# [20] = target: T1, Methionine-R-sulfoxide reductase B1; experiment: Drug metabolism in rat liver ammonium sulfate fraction assessed as MSRB1-mediated reduced product formation measured per mg of protein at 200 uM by HPLC analysis; format: ADME, tissue-based; summary of the method: as §3
# [21] = target: T1, Methionine-R-sulfoxide reductase B1; experiment: Drug metabolism in rat liver DEAE fraction assessed as MSRB1-mediated reduced product formation measured per mg of protein at 200 uM by HPLC analysis; format: ADME, tissue-based
# Summary of the method: (§4)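 Fractions from rat liver reductase purification (S-100, 30–70% ammonium sulfate cut, DEAE pool, G50 gel filtration) incubated with 200 μM (R)-sulindac in 100 mM Tris pH 7.4 with 15 mM DTT, 37°C, 100 μl; stopped with acetonitrile; sulindac sulfide quantified by C18 HPLC at 330 nm; specific activity as nmol product/mg protein/h.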
# [22] = target: T1, Methionine-R-sulfoxide reductase B1; experiment: Drug metabolism in rat liver G50 fraction assessed as MSRB1-mediated reduced product formation measured per mg of protein at 200 uM by HPLC analysis; format: ADME, tissue-based; summary of the method: as §4
# [23] = tested on: MRC5; experiment: Cytoprotective activity in TBHP-induced human MRC5 cells at 500 uM incubated for 48 hrs prior to TBHP-challenge measured after 2 hrs; format: functional, cell-based
# Summary of the method: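 Normal lung cells preincubated 48 h with 500 μM (R)- or (S)-sulindac or no drug, then challenged with TBHP; viability expressed as percent of cells not exposed to TBHP; mean and S.E. of five repeats; p < 0.05 versus no-drug controls.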
# [24] = tested on: A549; experiment: Potentiation of TBHP-induced cytotoxicity in human A549 cells at 500 uM incubated for 48 hrs prior to TBHP-challenge measured after 2 hrs; format: functional, cell-based
# [25] = tested on: Zone of skin; experiment: Drug metabolism in Sprague-Dawley rat skin assessed as sulindac sulfone formation at 2 mg, ip after 0.5 to 4 hrs by HPLC analysis; conditions: in vivo
# [26] = tested on: Zone of skin; experiment: Drug metabolism in Sprague-Dawley rat skin assessed as sulindac sulfide formation at 2 mg, ip after 0.5 to 4 hrs by HPLC analysis; conditions: in vivo
# [27] = tested on: Liver; experiment: Drug metabolism in Sprague-Dawley rat liver assessed as sulindac sulfone formation at 2 mg, ip after 0.5 to 4 hrs by HPLC analysis; conditions: in vivo
# [28] = tested on: Liver; experiment: Drug metabolism in Sprague-Dawley rat liver assessed as sulindac sulfide formation at 2 mg, ip after 0.5 to 4 hrs by HPLC analysis; conditions: in vivo
# [29] = tested on: Plasma; experiment: Drug metabolism in Sprague-Dawley rat plasma assessed as sulindac sulfone formation at 2 mg, ip after 0.5 to 4 hrs by HPLC analysis; conditions: in vivo
# [30] = tested on: Plasma; experiment: Drug metabolism in Sprague-Dawley rat plasma assessed as sulindac sulfide formation at 2 mg, ip after 0.5 to 4 hrs by HPLC analysis; conditions: in vivo
# [31] = tested on: Liver microsome; experiment: Drug metabolism in rat liver microsomes assessed as sulindac sulfone formation at 200 µM after 60 mins by HPLC analysis in presence of NADPH; conditions: 1 h
# [32] = target: T1, Methionine-R-sulfoxide reductase B1; experiment: Activity of MSRB1 in rat liver S100 fraction assessed as enzyme-mediated drug metabolism measured per mg of protein at 200 uM by HPLC analysis; format: ADME; summary of the method: as §4
# [33] = target: T1, Methionine-R-sulfoxide reductase B1; experiment: Activity of MSRB1 in rat liver ammonium sulfate fraction assessed as enzyme-mediated drug metabolism measured per mg of protein at 200 uM by HPLC analysis; format: ADME; summary of the method: as §4
# [34] = target: T1, Methionine-R-sulfoxide reductase B1; experiment: Activity of MSRB1 in rat liver DEAE fraction assessed as enzyme-mediated drug metabolism measured per mg of protein at 200 uM by HPLC analysis; format: ADME; summary of the method: as §4
# [35] = target: T1, Methionine-R-sulfoxide reductase B1; experiment: Activity of MSRB1 in rat liver G50 fraction assessed as enzyme-mediated drug metabolism measured per mg of protein at 200 uM by HPLC analysis; format: ADME; summary of the method: as §4
# [36] = target: T1, Methionine-R-sulfoxide reductase B1; experiment: Drug metabolism in rat liver S100 fraction assessed as MSRB1-mediated DABS-Met formation measured per mg of protein at 200 uM by HPLC analysis; format: ADME, tissue-based; summary of the method: as §3
# [37] = target: T1, Methionine-R-sulfoxide reductase B1; experiment: Drug metabolism in rat liver ammonium sulfate fraction assessed as MSRB1-mediated DABS-Met formation measured per mg of protein at 200 uM by HPLC analysis; format: ADME, tissue-based; summary of the method: as §3
# [38] = target: T1, Methionine-R-sulfoxide reductase B1; experiment: Drug metabolism in rat liver DEAE fraction assessed as MSRB1-mediated DABS-Met formation measured per mg of protein at 200 uM by HPLC analysis; format: ADME, tissue-based
# Summary of the method: (§5)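 Rat liver purification fractions (DEAE, G50 peak) assayed with 200 μM DABS-R-Met(o) in 100 mM Tris pH 7.4, DTT (15 mM) or Trx system (1 mM NADPH, TrxB, TrxA) as reductant, 37°C; acetonitrile stop; DABS-Met resolved on C18 HPLC, absorbance 436 nm; activity per mg protein, expressed as purification factor.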
# [39] = target: T1, Methionine-R-sulfoxide reductase B1; experiment: Drug metabolism in rat liver G50 fraction assessed as MSRB1-mediated DABS-Met formation measured per mg of protein at 200 uM by HPLC analysis; format: ADME, tissue-based; summary of the method: as §5
smiles,measurement,setting,value
"CC1=C(CC(=O)O)c2cc(F)ccc2/C1=C\c1ccc([S+](C)[O-])cc1 (single isomer, unassigned)",Drug metabolism,[1],metabolite_not_detected
same,Drug metabolism,[2],metabolite_not_detected
same,Drug metabolism,[3],380 pmol/h
same,Drug metabolism,[4],460 pmol/h
same,Drug metabolism,[5],130 pmol/h
same,Drug metabolism,[6],73 pmol/h
same,Drug metabolism,[7],47 pmol/h
same,Drug metabolism,[8],metabolite_not_detected
same,Drug metabolism,[9],metabolite_not_detected
same,Drug metabolism,[10],metabolite_not_detected
same,Drug metabolism,[11],metabolite_not_detected
same,Drug metabolism,[12],metabolite_not_detected
same,Drug metabolism,[13],metabolite_not_detected
same,Drug metabolism,[14],metabolite_detected
same,Drug metabolism,[15],metabolite_detected
same,Drug metabolism,[16],metabolite_not_detected
same,Drug metabolism,[17],metabolite_not_detected
same,Drug metabolism,[18],metabolite_not_detected
same,Drug metabolism,[19],4.2 nmol/h
same,Drug metabolism,[20],5.6 nmol/h
same,Drug metabolism,[21],32.6 nmol/h
same,Drug metabolism,[22],1160 nmol/h
same,Activity,[23],Active
same,Activity,[24],Active
same,Drug metabolism,[25],metabolite_detected
same,Drug metabolism,[26],metabolite_detected
same,Drug metabolism,[27],metabolite_detected
same,Drug metabolism,[28],metabolite_detected
same,Drug metabolism,[29],metabolite_detected
same,Drug metabolism,[30],metabolite_detected
same,Drug metabolism,[31],metabolite_detected
CSCC[C@H](NS(=O)(=O)c1ccc(/N=N/c2ccc(N(C)C)cc2)cc1)C(=O)O,Drug metabolism,[32],metabolite_detected
same,Drug metabolism,[33],metabolite_detected
same,Drug metabolism,[34],metabolite_detected
same,Drug metabolism,[35],metabolite_detected
CN(C)c1ccc(/N=N/c2ccc(S(=O)(=O)N[C@@H](CC[S@@+](C)[O-])C(=O)O)cc2)cc1,Drug metabolism,[36],metabolite_detected
same,Drug metabolism,[37],metabolite_detected
same,Drug metabolism,[38],metabolite_detected
same,Drug metabolism,[39],metabolite_detected

# From ChEMBL document CHEMBL3525907, “Studies on the metabolism and biological activity of the epimers of sulindac” (Drug Metab Dispos, 2011)
